Experimental data of several laboratories.
Protocols differ between the studies behind these lines.
ADORA3: Adenosine receptor A3 (ADORA3, Homo sapiens, UniProt P0DMS8)
BRAF V600E: Serine/threonine-protein kinase B-raf (BRAF, Homo sapiens, UniProt P15056, V600E)
NPY1R: Neuropeptide Y receptor type 1 (NPY1R, Homo sapiens, UniProt P25929)
DRD2: D(2) dopamine receptor (DRD2, Homo sapiens, UniProt P14416)
PARP16: Protein mono-ADP-ribosyltransferase PARP16 (PARP16, Homo sapiens, UniProt Q8N5Y8)
Blk: Tyrosine-protein kinase Blk (Blk, Mus musculus, UniProt P16277)

For `CN1CCCn2c1nc1c2c(=O)n(C)c(=O)n1C`, the inhibition was 3% (ADORA3; ligand displacement, radioligand; 10 µM, cell membranes).
`Cc1ccc(N=Nc2sc(NN=C(CS(=O)(=O)c3ccccc3)c3ccc(C)cc3)nc2C)cc1` gave an inhibition of 48% (BRAF V600E; enzyme activity, inhibitor, ATP luminescence; 0.1 µM).
For `COCCOc1ccc(N2CCN(CCn3ncc4c3nc(N)n3nc(-c5ccco5)nc43)CC2)cc1`, the inhibition was 35% (ADORA3; ligand displacement, radioligand; 10 µM, cell membranes).
The inhibition of `CS(=O)(=O)Nc1cccc(-c2csc(NC(=O)CSc3nc4nccnc4c(=O)n3CCc3ccccc3)n2)c1` is reported as 0% (Phosphatidylinositol 4-kinase type 2-alpha (PI4K2A, Homo sapiens, UniProt Q9BTU6); enzyme activity, inhibitor; 10 µM).
With `COc1cc(NC(C)=O)c(Cl)cc1C(=O)Nc1nccs1` the inhibition was 6% (NPY1R; cell-free assay; 10 µM).
`CCOc1ccc(N2C(=O)CC(NCCc3ccccc3Cl)C2=O)cc1` (stereo not shown) has an inhibition of 42.5% (DRD2; enzyme activity, inhibitor; 10 µM).
`Nc1ccc2c(c1)CCCn1nnnc1-2` gave an inhibition of 53% (PARP16; enzyme activity, inhibitor; 10 µM).
`CCC(C)N1CCCn2c1nc1c2c(=O)n(C)c(=O)n1C` (stereo not shown) has an inhibition of 14% (ADORA3; ligand displacement, radioligand; 10 µM, cell membranes).
With `OC(CNCc1cccc(Oc2nnnn2-c2ccccc2)c1)c1ccccc1` (stereo not shown) the inhibition was 35.6% (DRD2; enzyme activity, inhibitor; 10 µM).
`O=C(c1ccc(F)cc1)N(Cc1ccccc1)C1CCCCC1` has an inhibition of 4% (ADORA3; cell-free assay; 10 µM).
With `CCN(CC)CCNC(=O)c1c(C)[nH]c(/C=C2\C(=O)Nc3ccc(F)cc32)c1C` the inhibition was 83% (Blk; enzyme activity, inhibitor; 10 µM).
For `CNCc1ccc(-c2cc(-c3nc(-c4ccc(S(=O)(=O)C(C)C)cc4)cnc3N)on2)cc1`, the inhibition was 36% (Blk; enzyme activity, inhibitor; 2 µM).
The inhibition of `C[C@@]1(c2cccc(Nc3ccc(C4CC4)nc3)c2Cl)CC(=O)N(C2CCOCC2)C(=N)N1` is reported as 52% (Beta-secretase 1 (BACE1, Homo sapiens, UniProt P56817); enzyme activity, inhibitor, FRET; 10 µM).
The inhibition of `Cc1ccc(C(CS(=O)(=O)c2ccccc2)=NNC2=NC(=O)C(=NNc3ccc([N+](=O)[O-])cc3)S2)cc1` is reported as 49% (BRAF V600E; enzyme activity, inhibitor, ATP luminescence; 0.1 µM).
With `O=C1C2CCCN2C(=O)N1CCCCN1CCN(c2cccc(C(F)(F)F)c2)CC1` (stereo not shown) the inhibition was 10% (DRD2; enzyme activity, inhibitor; 10 µM).
`CN(C(=O)N(C)C1C2CC3CC(C2)CC1C3)c1ccc(F)c(F)c1F` (stereo not shown) has an inhibition of less than 1% (ephB (Mycobacterium tuberculosis, UniProt I6YC03); enzyme activity, inhibitor; 10 nM).
For `CC(=O)c1nn(CC(=O)N2C[C@H](F)C[C@H]2C(=O)Nc2cccc(Br)n2)c2ccc(-c3cnc(C)nc3)cc12`, the inhibition was 0.7% (Neutrophil elastase (ELANE, Homo sapiens, UniProt P08246); enzyme activity, inhibitor; 10 µM).
For `COc1ccc2c(c1)C(=O)N(CCCN1CCN(c3ccccc3OC)CC1)C2`, the inhibition was 85% (DRD2; ligand displacement, radioligand; 10 µM).
For `COc1ccc(-c2ccc(CNCC(O)c3ccccc3)o2)cc1Cl` (stereo not shown), the inhibition was 46% (DRD2; enzyme activity, inhibitor; 10 µM).
With `Cc1ccc(Nc2nccc(N(C)c3ccc4c(C)n(C)nc4c3)n2)cc1S(N)(=O)=O` the inhibition was 63% (Dual specificity mitogen-activated protein kinase kinase 4 (Map2k4, Mus musculus, UniProt P47809); enzyme activity, inhibitor; 10 µM).
`CCC(=O)c1ccc(OCC(O)CN2CCN(S(=O)(=O)N3CCCCC3)CC2)cc1` (stereo not shown) has an inhibition of 6.8% (DRD2; enzyme activity, inhibitor; 10 µM).
For `CN(C)C1CCN(CC#Cc2nn(C3CCCC3)c3nc(NCc4ccccc4)ncc23)C1` (stereo not shown), the inhibition was 31% (Ephrin type-B receptor 2 (EPHB2, Homo sapiens, UniProt P29323); enzyme activity, inhibitor, FRET; 10 µM).
The inhibition of `CCCCn1c(=O)c2[nH]c(C34CC5CC(CC3C5)C4)nc2n(CCCO)c1=O` is reported as 39% (ADORA3; ligand displacement, radioligand; 10 µM, cell membranes).
The inhibition of `O=C(Nc1ccc(S(=O)(=O)N2CCC(Cl)CC2)cc1)c1ccc([N+](=O)[O-])o1` is reported as 7% (NPY1R; ligand displacement, radioligand; 10 µM).
The inhibition of `CCCC(C)N1CCCn2c1nc1c2c(=O)n(C)c(=O)n1C` (stereo not shown) is reported as 17% (ADORA3; ligand displacement, radioligand; 10 µM, cell membranes).
`CN(C)C(=O)N[C@H]1CC[C@H](CCN2CCN(c3cccc(Cl)c3Cl)CC2)CC1` gave an inhibition of 101% (DRD2; cell-free assay; 10 µM).
For `CNC(=O)c1cc(Oc2ccc(NC(=O)Nc3ccc(Cl)c(C(F)(F)F)c3)cc2)ccn1`, the inhibition was 51% (Blk; enzyme activity, inhibitor; 10 µM).
`Cc1ccc(C(CS(=O)(=O)c2ccccc2)=NN=C2N=C(c3ccc(C)cc3)CS2)cc1` has an inhibition of 86% (BRAF V600E; enzyme activity, inhibitor, ATP luminescence; 10 µM).
For `CCCN1CCCn2c1nc1c2c(=O)n(C)c(=O)n1C`, the inhibition was 10% (ADORA3; ligand displacement, radioligand; 10 µM, cell membranes).
`O=C(c1ccc(Cl)cc1)N(Cc1ccccc1)C1CCCCC1` gave an inhibition of -13.6% (NPY1R; cell-free assay; 10 µM).
For `O=C1CC(N2CCN(Cc3ccccc3)CC2)C(=O)N1c1ccc2c(c1)OCCO2` (stereo not shown), the inhibition was 34.1% (DRD2; enzyme activity, inhibitor; 10 µM).
`Cc1ccc(C(CS(=O)(=O)c2ccccc2)=NNc2nc(C)c(N=Nc3cccc(C)c3)s2)cc1` gave an inhibition of 63% (BRAF V600E; enzyme activity, inhibitor, ATP luminescence; 0.1 µM).
The inhibition of `Cn1cnc(Br)c1C1=CN(c2ncnc3[nH]cnc23)CCS1` is reported as 18.7% (Serine/threonine-protein kinase Nek5 (NEK5, Homo sapiens, UniProt Q6P3R8); enzyme activity, inhibitor, radiometric; 50 nM).
`O=C1N=C(N2CCCCN2)S/C1=C\c1ccc(F)cc1O` has an inhibition of 27% (ADORA3; ligand displacement, radioligand; 10 µM).
The inhibition of `CC(C)N1CCCn2c1nc1c2c(=O)n(C)c(=O)n1C` is reported as 8% (ADORA3; ligand displacement, radioligand; 10 µM, cell membranes).
`Cc1ccc(C(CS(=O)(=O)c2ccccc2)=NNC2=NC(=O)C(=NNc3ccccc3)S2)cc1` gave an inhibition of 89% (BRAF V600E; enzyme activity, inhibitor, ATP luminescence; 10 µM).
With `CC(=O)Nc1ccc(N2C(=O)CC(NCCc3ccccc3)C2=O)cc1` (stereo not shown) the inhibition was 37.8% (DRD2; enzyme activity, inhibitor; 10 µM).
For `O=C1CCCc2c(O)cccc2N1`, the inhibition was 0% (PARP16; enzyme activity, inhibitor; 10 µM).
The inhibition of `Oc1cccc(Nc2nc(-c3ccc(F)cc3F)cs2)c1` is reported as -16.2% (NPY1R; cell-free assay; 10 µM).
`CCN(Cc1ccccc1C(F)(F)F)C(=O)C1CCN(S(=O)(=O)c2ccc3[nH]ncc3c2)CC1` has an inhibition of 14% (ADORA3; ligand displacement, radioligand; 10 µM).
`NC(=S)NN=C(CS(=O)(=O)c1ccccc1)c1ccc(F)cc1` has an inhibition of 34% (BRAF V600E; enzyme activity, inhibitor, ATP luminescence; 10 nM).
For `CC(C)CN1CCCn2c1nc1c2c(=O)n(C)c(=O)n1C`, the inhibition was 18% (ADORA3; ligand displacement, radioligand; 10 µM, cell membranes).
`Cc1ccc(C(CS(=O)(=O)c2ccccc2)=NN=C2N=C(c3ccc(Br)cc3)CS2)cc1` gave an inhibition of 61% (BRAF V600E; enzyme activity, inhibitor, ATP luminescence; 0.1 µM).
`CC(=O)N[C@H]1CSSC[C@@H](C(=O)N[C@@H](Cc2c[nH]c3ccccc23)C(N)=O)NC(=O)[C@@H](Cc2ccccc2)NC(=O)[C@H](CCCNC(=N)N)NC1=O` has an inhibition of 45% (Melanocortin receptor 3 (MC3R, Homo sapiens, UniProt P41968); ligand displacement, radioligand; 10 µM, 40 min).
`Cc1ccc(C(CS(=O)(=O)c2ccccc2)=NNC2=NC(=O)C(=NNc3ccc(Cl)cc3)S2)cc1` has an inhibition of 46% (BRAF V600E; enzyme activity, inhibitor, ATP luminescence; 0.1 µM).
With `Nc1ncnc2[nH]cnc12` the inhibition was 13% (ADORA3; ligand displacement, radioligand; 30 µM, cell membranes).
